Assay results: PMC6619336 (Clinical Pharmacology in Drug Development, 2018)
Read-outs that look alike come from different tables or passages of the source. Marks after values point to notes of the source that are not given here.

Key:
[1] = type: in vivo, human
In short: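 Six healthy men were dosed fasted, orally, once at 200 mg of 14C-labelled test compound (1.8 MBq) in water with 8% hydroxypropyl-β-cyclodextrin. Blood was drawn predose and from 15 min to 72 h, kept on ice, and spun at 1500g for 10 min at 4 °C within 30 min. Plasma radioactivity was read by liquid scintillation and parent by LC-MS/MS. Parameters were noncompartmental, with values below LLOQ set to zero.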

[2] = type: in vivo, human; remark: listed apart in the source
In short: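 Healthy men (n = 6) got one fasted oral 200 mg dose of 14C-labelled test compound (1.8 MBq) in water with 8% hydroxypropyl-β-cyclodextrin. Urine and feces were collected for 8 days. Expired air was sampled predose to 72 h and trapped in 1 N hyamine hydroxide with phenolphthalein. Urine and feces were homogenized, and radioactivity was read by liquid scintillation. Urinary parent was measured by LC-MS/MS. CL_R = Ae/AUC over the largest common quantifiable interval.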

[3] = Metabolic profiling of 14C-amenamevir in plasma, urine and feces; type: in vivo, human; conditions: single oral 200 mg
In short: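 After one fasted oral 200 mg dose of 14C-labelled test compound in 8% hydroxypropyl-β-cyclodextrin, healthy men gave plasma predose and at 0.5, 1, 2, 4, 6, 8, 10 and 12 h. Urine and fecal homogenates (stored at −70 °C) were also collected. Radiochromatograms were run by HPLC for all matrices. Urine and fecal metabolites were identified by LC-MS/MS.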

[4] = Safety and tolerability of single-dose amenamevir in healthy volunteers; type: in vivo, human; conditions: single 200 mg dose; for subjects with treatment‐emergent AEs: 6 subjects dosed
In short: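 Six healthy men aged 18–65 years received one fasted oral 200 mg dose and were monitored from screening through admission, discharge and a post-study visit. Adverse events were collected from spontaneous reports and non-leading questioning, coded with MedDRA v10.0, and graded for severity and treatment relation. Checks covered blood pressure, heart rate, ECG, physical examination, chemistry, hematology, urinalysis, serology and drug/alcohol screens.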

[5] = 300‐mg dose (capsule); mean ± SD; study 15L‐CL‐001; cited from earlier work
[6] = 300‐mg dose (capsule); mean ± SD; study 15L‐CL‐002; cited from earlier work
[7] = single 300‐mg (capsule) dose, day 1 of administration; study 15L‐CL‐003; cited from earlier work
[8] = tested on: cytochrome P450 (CYP) 3A; conditions: cited from earlier work
[9] = tested on: VZV; conditions: preclinical studies; cited from earlier work
[10] = healthy volunteers, cited from earlier work
[11] = subjects with moderate hepatic impairment; cited from earlier work
[12] = subjects with severe renal impairment; cited from earlier work
[13] = ^14C‐radioactivity in plasma, single oral 200 mg, n = 6, mean ± SD
[14] = ^14C‐radioactivity in whole blood, single oral 200 mg, n = 6, mean ± SD
[15] = ^14C‐radioactivity, single oral 200 mg
[16] = single oral 200 mg, n = 5, mean ± SD, 8 days of sampling

Cc1cccc(C)c1N(CC(=O)Nc1ccc(-c2ncon2)cc1)C(=O)C1CCS(=O)(=O)CC1 [Amenamevir]
AUCinf [1, 13]: 10,997 ± 2530 ng · h/mL | AUClast [1, 13]: 10,076 ± 2912 ng · h/mL | Cmax [1, 13]: 1041 ± 324 ng/mL | t½ [1, 13]: 8.03 ± 0.81 h | tmax ([1]; ^14C‐radioactivity in plasma, single oral 200 mg, n = 6, median (range)): 1.00 (1.00–3.02) hours | AUCinf [1, 14]: 10,425 ± 2265 ng · h/mL | AUClast [1, 14]: 8530 ± 2263 ng·h/mL | Cmax [1, 14]: 919 ± 284 ng/mL | t½ [1, 14]: 9.19 ± 2.13 h | tmax ([1]; ^14C‐radioactivity in whole blood, single oral 200 mg, n = 6, median (range)): 1.00 (1.00–2.00) hours | Whole blood:plasma ratio of AUCinf [1, 15]: 0.951 | Whole blood:plasma ratio of AUClast [1, 15]: 0.852 | Whole blood:plasma ratio of Cmax [1, 15]: 0.885 | AUC(0-inf) ([1]; human, plasma, po, 200 mg): 8820 ± 2510 ng·h/mL | AUC(0-t) ([1]; human, plasma, po, 200 mg): 8690 ± 2490 ng·h/mL | Cmax ([1]; human, plasma, po, 200 mg): 1020 ± 404 ng/mL | half-life ([1]; human, plasma, po, 200 mg): 459 ± 29.4 min | tmax ([1]; human, plasma, po, 200 mg): 1.5 h | CL renal ([2]; human, urine and plasma, po, 200 mg): 40.7 mL/min | dose eliminated by 168 hours after the dose ([2]; single oral 200 mg): > 95% | Ae expired air (cumulative recovery of ^14C‐radioactivity) ([2]; single oral 200 mg, N = 6, listed as 14C‐amenamevir): 0% | Ae urine (cumulative recovery of ^14C‐radioactivity) ([2]; single oral 200 mg, N = 6, mean ± SD, 8 days of sampling): 20.6 ± 4.0% | Ae feces (cumulative recovery of ^14C‐radioactivity) [2, 16]: 74.6 ± 3.0 ^a % | Ae total (cumulative recovery of ^14C‐radioactivity) [2, 16]: 95.3% | Ae total (cumulative recovery of ^14C‐radioactivity) ([2]; single oral 200 mg, n = 5, mean ± SD, 8 days of sampling, listed as 14C‐amenamevir): 95.3 ± 1.8 ^a % | Cumulative Aelast (amenamevir excreted into urine) ([2]; unchanged amenamevir in urine by LC‐MS/MS, single oral 200 mg, N = 6, mean ± SD): 20.9 ± 5.5 mg | share of the administered dose in feces ([3]; feces 0 to 72 hours after the dose): < 0.1% | share of the total radioactivity in plasma ([3]; plasma samples 0.5 to 12 hours after the dose): 80% | share of the total radioactivity excreted in urine ([3]; urine 0–48 hours after the dose): approximately 55% | clinical laboratory evaluations, vital signs, electrocardiogram recordings [4]: No clinically important abnormalities | deaths, serious AEs, or AEs resulting in discontinuation [4]: No deaths, serious AEs, or AEs resulting in discontinuation were reported | subjects with treatment‐emergent AEs [4]: 3 | subjects with treatment‐emergent AEs ([4]; listed as amenamevir): Three | severity of AEs ([4]; all 3 AEs): mild | safety and tolerability ([4]; healthy male subjects, n = 6): safe and well tolerated | half‐life [5]: 6.88 ± 0.56 h | peak concentration of drug in blood plasma [5]: 1040 ± 264 ng/mL | half‐life [6]: 7.85 ± 1.62 h | peak concentration of drug in blood plasma [6]: 1093 ± 201 ng/mL | drug excreted in the urine [7]: 11.07% | renal clearance [7]: 2.45 L/h | relation to CYP3A [8]: both a substrate and inducer | activity against VZV compared with acyclovir and valacyclovir [9]: more potent than acyclovir and valacyclovir | dose proportionality of pharmacokinetics [10]: less than dose proportional | safety and tolerability ([10]; single doses of 5 to 2400 mg or 300 to 600 mg/day for 7 days): safe and well tolerated | pharmacokinetic profile in moderate hepatic impairment [11]: not significantly altered | renal clearance in severe renal impairment [12]: reduced renal clearance
